The source made the active and inactive calls. The calls are words filed in the database; no cut-off is given here.
Columns and labels:
MX1 [1] = assay: Antitumor activity against human MX1 cells xenografted in mouse at 65 mg/kg, ip for 5 days; format: functional, organism-based; parameters: dose 65 mg/kg
In short: (§1)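 Mice implanted subcutaneously in the right flank with 1–2 mm³ MX-1 tumor fragments. Dosing began on day 7, at about 200 mm³ tumor size. Five mice per group: vehicle; 65 mg/kg once daily for five consecutive days; or that regimen plus Taxol 5 mg/kg iv once on day 7. Read-outs were tumor growth inhibition rate, survival and body weight.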

MX1 [2] = assay: Potentiation of taxol-induced antitumor activity against human MX1 cells xenografted in mouse at 65 mg/kg, ip for 5 days co-administered with taxol at 5 mg/kg, iv on day 7 post challenge; format: functional, organism-based; in short: as §1
HUVEC [3] = assay: Antiproliferative activity against human HUVEC at 195 uM after 24 hrs; format: cell-based
In short: (§2)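 HUVECs in M199 with 20% bovine serum and 20 ng/mL bFGF, seeded at 20,000 cells/well onto Matrigel that had gelled 30 min at 37 °C, left to attach overnight. Medium changed to one containing test agent or vehicle (0.5% DMSO) and cultured 24 h at 37 °C, 5% CO₂. Each well photographed and counted.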

ECV-304 = assay: (§3) Antiproliferative activity against human ECV304 cells assessed as growth inhibition after 72 hrs by MTT assay; format: cell-based; conditions: for IC50: Homo sapiens, ECV-304, 72 h; for growth inhibition (GI): human, ecv-304, 72 h
In short: (§4)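 ECV-304 grown in RPMI 1640 with 10% bovine serum, seeded 6000 cells/well and left to attach overnight at 37 °C, 5% CO₂. Medium then replaced by fresh medium with 1% FBS plus test agent or DMSO vehicle for 72 h. MTT added for a further 4 h, absorbance read at 535 nm. Duplicate wells, three independent repeats.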

[4] = Antitumor activity against human Lung cancer cells in metastasis model; format: functional, Cancer cell lines
[5] = Stability of the compound after 1 month by HPLC method (reference value: 91.6%); format: physicochemical; conditions: read-out: Stability
PC-3 = assay: Antitumor activity against human PC3 cells in xenograft model; format: functional
[6] = Toxicity in ip dosed nude mouse administered for 2 weeks; format: organism-based; conditions: in vivo
[7] = Aqueous solubility of the compound after 8 hrs by UV spectroscopy; format: physicochemical
[8] = Stability of the compound in aqueous solution after 8 hrs; format: physicochemical; conditions: buffer
In short: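 Stability followed in aqueous solution over 8 h.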

[9] = Stability of the compound assessed as purity after 2 months by HPLC method (reference value: 99.3%); format: physicochemical; conditions: 1461 h
MX1 [10] = assay: Antitumor activity against human MX1 cells implanted subcutaneously in mouse at 5 mg/kg, iv administered on day 7 post challenge; format: functional; in short: as §1
HUVEC [11] = assay: Antiproliferative activity against human HUVEC assessed as tube formation at 195 uM after 24 hrs; format: cell-based; in short: as §2
[12] = as §3; format: cell-based, ECV-304; conditions: human, ECV304 cells; read-out: GI; in short: as §4
Rattus norvegicus = assay: Prodrug activation in IV dosed rat assessed as formation of CPS11; format: organism-based; conditions: in vivo
Mus musculus [13] = assay: Toxicity in mouse assessed as mouse survival at 65 mg/kg, ip for 5 days co-administered with taxol at 5 mg/kg, iv on day 7 post challenge; format: organism-based; conditions: in vivo, 120 h
In short: (§5)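 Mice bearing MX-1 human breast tumour fragments (1–2 mm³, implanted subcutaneously in the right flank), five per group. Treatment began on day 7 after inoculation, at a tumour size of about 200 mm³. Groups received vehicle, test compound at 65 mg/kg once daily for five consecutive days, or the same schedule plus Taxol 5 mg/kg iv once on day 7. Survival and body weight loss were monitored.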

Mus musculus [14] = assay: Toxicity in mouse assessed as body weight loss at 65 mg/kg, ip for 5 days co-administered with taxol at 5 mg/kg, iv on day 7 post challenge; format: organism-based; conditions: in vivo, 120 h; in short: as §5
[15] = Bioavailability in intragastrically administered rat; format: ADME, organism-based; conditions: in vivo, po
In short: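 Single intragastric dose given to rats; oral bioavailability determined.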

[16] = Stability of the compound assessed as purity after 2 months by HPLC method (reference value: 98.9%); format: physicochemical; conditions: 1461 h

SMILES: O=C(OCN1C(=O)CCC(N2C(=O)c3ccccc3C2=O)C1=O)c1cccnc1 (stereo not drawn) [listing 1 of 2 here]
- Activity (MX1 [1]): inactive
- Activity (MX1 [2]): Active

SMILES: O=C(OCN1C(=O)CCC(N2C(=O)c3ccccc3C2=O)C1=O)c1ccccn1 (stereo not drawn)
- Activity (HUVEC [3]): 88%
- IC50 (ECV-304): 0.1 µM
- growth inhibition (GI) (ECV-304): Dose-dependent effect

SMILES: O=C1CCC(N2C(=O)c3ccccc3C2=O)C(=O)N1CO (stereo not drawn)
- inhibition (INH) [4]: 87%
- remaining at 730.5 h [5]: 58.9%
- inhibition (INH) (PC-3): 90%
- MTD at 336 h [6]: 100 mg/kg

SMILES: O=C(OCN1C(=O)CCC(N2C(=O)c3ccccc3C2=O)C1=O)c1cccnc1 (stereo not drawn) [listing 2 of 2 here]
- Activity (HUVEC [3]): 88%
- IC50 (ECV-304): 0.12 µM
- growth inhibition (GI) (ECV-304): Dose-dependent effect

SMILES: Cl.O=C(OCN1C(=O)CCC(N2C(=O)c3ccccc3C2=O)C1=O)c1cccnc1 (stereo not drawn)
- solubility at 8 h [7]: 1.48 mg/mL
- Stability [8]: Stable
- Stability [9]: Stable

SMILES: O=C(OCN1C(=O)CCC(N2C(=O)c3ccccc3C2=O)C1=O)c1ccncc1 (stereo not drawn)
- Activity (HUVEC [3]): 88%
- IC50 (ECV-304): 0.18 µM
- growth inhibition (GI) (ECV-304): Dose-dependent effect

SMILES: CC(=O)O[C@H]1C(=O)[C@@]2(C)[C@H]([C@H](OC(=O)c3ccccc3)[C@]3(O)C[C@H](OC(=O)[C@H](O)[C@@H](NC(=O)c4ccccc4)c4ccccc4)C(C)=C1C3(C)C)[C@]1(OC(C)=O)CO[C@@H]1C[C@@H]2O [PACLITAXEL]
- Activity (MX1 [10]): 33.1%

SMILES: O=C1CCC(N2C(=O)c3ccccc3C2=O)C(=O)N1 (stereo not drawn) [THALIDOMIDE]
- Activity (HUVEC [11]): 53%
- inhibition at 72 h [12]: 40%

SMILES: O=C(OCN1C(=O)CCC(N2C(=O)c3ccccc3C2=O)C1=O)c1cccnc1.O=S(=O)(O)c1ccccc1 (stereo not drawn)
- Activity (Rattus norvegicus): Active
- solubility at 8 h [7]: 0.84 mg/mL
- Activity (Mus musculus [13]): Non-toxic
- Activity (Mus musculus [14]): Non-toxic
- bioavailability [15]: 60.7%
- Stability [8]: Stable
- Stability [16]: Stable
